High-throughput results deposited in PubChem by Broad Institute.
T cruzi growth: T. cruzi intracellular proliferation inhibitors, primary screen, cell-based, beta-gal Tulahuen parasites, NIH3T3 host, luminescence. T. cruzi beta-gal in NIH3T3, GalScreen luminescence, 90 h. inhibition, % at 8.34 µM. hit rate 5.9% among 77,000;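 active = mean inhibition above about 93%, with at least 55% of replicates each passing it, limit read from the data, passing the limit was not always enough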
IDH1 mut inh: inhibitors of IDH1 R132H reductase, primary screen, biochemical, plate reader, single point. Isocitrate dehydrogenase [NADP] cytoplasmic (Homo sapiens), O75874. diaphorase/resazurin fluorescence, 60 min. inhibition, % at 10 µM. hit rate 0.18% among 70,000; in the data active = inhibition above about 34%;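 note: 0% = DMSO and 100% = no enzyme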
Target sequence (O75874 whole entry R132H): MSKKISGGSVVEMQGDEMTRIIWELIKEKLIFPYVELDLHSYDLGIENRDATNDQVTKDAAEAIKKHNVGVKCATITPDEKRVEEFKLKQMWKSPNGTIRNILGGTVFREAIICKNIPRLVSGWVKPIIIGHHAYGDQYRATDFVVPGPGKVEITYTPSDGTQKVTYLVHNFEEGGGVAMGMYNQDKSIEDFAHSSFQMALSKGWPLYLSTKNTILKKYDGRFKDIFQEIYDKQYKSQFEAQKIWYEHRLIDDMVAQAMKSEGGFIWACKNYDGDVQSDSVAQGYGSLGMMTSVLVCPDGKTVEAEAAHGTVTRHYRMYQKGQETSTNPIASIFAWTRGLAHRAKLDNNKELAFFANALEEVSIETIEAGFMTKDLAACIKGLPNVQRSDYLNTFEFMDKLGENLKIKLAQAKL
Pf Dd2 inh: P. falciparum Dd2 growth inhibitors, primary screen, SYBR Green fluorescence, single dose replicates. 72 h; active compounds read low. activity change, % at 10 µM. hit rate 2.3% among 94,000; in the data active = activity change below about -80%
KDM4C inh: inhibitors of GASC-1 (KDM4C) histone demethylase, primary screen, biochemical, single concentration HTS; inhibition, % at 12.5 µM; GST-KDM4C 2-372, H3K9me3 peptide, LANCE TR-FRET; hit rate 0.15% among 96,000; AID 720574, 2013;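 active = mean replicate inhibition above about 25%, with at least 55% of replicates also reaching it, limit read from the data, passing the limit was not always enough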
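Test system: N-terminal GST-fused human GASC-1 (KDM4C) fragment, residues 2-372; quantity: GASC-1 enzyme at 10 nM final in reaction; dosing: single dose; schedule: 30 min demethylation and 1 h detection at room temperature; signal: LANCE TR-FRET, excitation 340 nm, emissions 618 and 671 nm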
Active calls of the source: *; ! = not confirmed by another sample. Most compounds without a hit are left out; they make up all but 5.8% or so of the library.

CCc1ccc(-c2cn3c4ccccc4nc3n2CCN2CCOCC2)cc1 was read as IDH1 mut inh -1.
For COC(=O)c1cccc(NC(=O)CN(c2ccc(F)c(Cl)c2)S(C)(=O)=O)c1C the results were IDH1 mut inh 0.
Screening COc1ccc(NC(=O)N(C)C[C@H]2Oc3c(NC(=O)Nc4ccc5c(c4)OCO5)cccc3C(=O)N([C@@H](C)CO)C[C@H]2C)cc1 returned T cruzi growth -2, Pf Dd2 inh -86* and KDM4C inh -3.
For CO[C@H]1CN(C)C(=O)c2cc(NC(=O)Cc3ccccc3)ccc2OC[C@H](C)N(C(=O)c2ccccc2F)C[C@H]1C the results were T cruzi growth 5, IDH1 mut inh 0, Pf Dd2 inh -89* and KDM4C inh -3.
`COc1ccc(NC(=O)N2CCC3(CC2)CN(C(=O)C2CCC2)[C@@H](CO)c2c3c3ccc(OC)cc3n2C)cc1` gave Pf Dd2 inh -93* and KDM4C inh 0.
For COc1ccc2c3c(n(C)c2c1)[C@H](CO)N(Cc1ccccc1OC)CC31CCN(CC2CC2)CC1 the results were Pf Dd2 inh -66.
C[C@@H]1CN([C@H](C)CO)C(=O)c2cccc(NC(=O)Nc3ccc(F)cc3)c2O[C@@H]1CN(C)Cc1ccc(C(=O)Nc2ccccc2N)cc1 was read as Pf Dd2 inh -89* and KDM4C inh -2.
For COc1ccc(CNC(=O)C[C@@H]2C[C@H]3c4cc(N(C)C)ccc4O[C@H]3[C@@H](CO)O2)cc1 the results were T cruzi growth -18, IDH1 mut inh -2, Pf Dd2 inh 6 and KDM4C inh 2.
`C[C@@H]1CN([C@H](C)CO)C(=O)c2cc(NC(=O)Nc3ccc(F)cc3)ccc2O[C@H]1CN(C)Cc1ccc(-c2ccccc2)cc1` gave T cruzi growth 48, Pf Dd2 inh 9 and KDM4C inh -1.
Cc1ccc(C(=O)Nc2cccc(NC(=O)COc3ccc(Br)cc3)c2)cc1 was read as IDH1 mut inh 0.
`COc1ccc2c3c([nH]c2c1)[C@H](CO)N(Cc1cccnc1)CC31CCN(C(=O)CN(C)C)CC1` gave Pf Dd2 inh -86* and KDM4C inh 0.
`CCN(C[C@@H]1[C@@H](c2ccccc2)[C@@H](CO)N1C(=O)C1CC1)C(=O)NC1CCCC1` gave T cruzi growth 16, Pf Dd2 inh 3 and KDM4C inh -2.
For C[C@H](CO)N1C[C@H](C)[C@@H](CN(C)S(=O)(=O)c2cn(C)cn2)Oc2ccc(NC(=O)CCC(F)(F)F)cc2CC1=O the results were T cruzi growth -11, IDH1 mut inh 10, Pf Dd2 inh 42 and KDM4C inh 26*.
O=c1[nH]c2ccccc2n1CCCSc1nnc2c(n1)[nH]c1ccccc12 was read as IDH1 mut inh -1.
C[C@@H]1CN([C@H](C)CO)S(=O)(=O)c2ccc(C#CC3CCCCC3)cc2O[C@H]1CN(C)C was read as T cruzi growth 84, IDH1 mut inh 0, Pf Dd2 inh -59 and KDM4C inh -2.
For COc1ccc(NC(=O)N(C)C[C@H]2Oc3ccc(NC(=O)Nc4ccc(C(F)(F)F)cc4)cc3CC(=O)N([C@H](C)CO)C[C@@H]2C)cc1 the results were T cruzi growth 35, IDH1 mut inh 1, Pf Dd2 inh -88* and KDM4C inh -1.
C[C@H]1CN([C@@H](C)CO)C(=O)c2c(c3ccccc3n2C)-c2ccccc2CO[C@@H]1CN(C)Cc1cccc2c1OCCCO2 was read as Pf Dd2 inh -80.
`CS(=O)(=O)N(CC(=O)Nc1ccc(Br)cc1)c1ccc(Cl)c(C(F)(F)F)c1` gave IDH1 mut inh 0.
Screening C[C@H](CO)N1C[C@H](C)[C@@H](CN(C)Cc2ccc(C(=O)Nc3ccccc3N)cc2)Oc2ccc(NC(=O)Nc3ccc4c(c3)OCO4)cc2CC1=O returned T cruzi growth 39, IDH1 mut inh 0, Pf Dd2 inh -83* and KDM4C inh -1.
For O=C(C[C@@H]1C=C[C@@H](NC(=O)C2CCC2)[C@H](CO)O1)NC1CCC1 the results were IDH1 mut inh -1, Pf Dd2 inh -87* and KDM4C inh -2.
`C[C@@H]1CN([C@H](C)CO)C(=O)c2cc(/C=C/c3ccccc3)cnc2O[C@@H]1CN(C)C(=O)C1CC1` gave Pf Dd2 inh -86* and KDM4C inh -2.
O=C(CSc1nnc(-c2ccncc2)n1-c1ccccc1)Nc1ccc(Br)cc1C(F)(F)F was read as IDH1 mut inh 0.
`COc1ccc2c3c([nH]c2c1)[C@H](CO)NCC31CCN(C(=O)Nc2ccc3c(c2)OCO3)CC1` gave Pf Dd2 inh -94* and KDM4C inh -2.
For CC(C)(C)[S@@](=O)N1Cc2cc(C(=O)NCCc3ccncc3)nc(-c3cccc(-c4ccccc4)c3)c2[C@H]1CCO the results were Pf Dd2 inh -85* and KDM4C inh -3.
Cc1cccc(-n2c(SCC(=O)c3ccccc3)nnc2-c2cccs2)c1C was read as IDH1 mut inh 0.
Screening C/C=C/c1ccc2c(c1)O[C@H](CN(C)Cc1ccc(C(=O)O)cc1)[C@@H](C)CN([C@H](C)CO)S2(=O)=O returned IDH1 mut inh 6, Pf Dd2 inh -86* and KDM4C inh 2.
C[C@H]1CN([C@@H](C)CO)C(=O)CCCn2nncc2CO[C@@H]1CN(C)C(=O)Nc1ccc(N2CCCCC2)cc1 was read as T cruzi growth 8, Pf Dd2 inh -90*! and KDM4C inh 1.
For C[C@H](CO)N1C[C@H](C)[C@H](CN(C)Cc2cccc(C(F)(F)F)c2)OCc2ccccc2-c2c(n(C)c3ccccc23)C1=O the results were Pf Dd2 inh -83*.
`Cc1noc(C)c1S(=O)(=O)Nc1ccc2c(c1)C(=O)N([C@H](C)CO)C[C@H](C)[C@H](CN(C)Cc1ccc(C(=O)O)cc1)OCCCC[C@H](C)O2` gave T cruzi growth 32, Pf Dd2 inh 1 and KDM4C inh 1.
